The values below come from ChEMBL document CHEMBL1795268, “Synthesis and antimicrobial activity of some novel dicationic sulphonophanes” (2011).

One assay relates to Proteus vulgaris. Briefly: Antimicrobial activity against Proteus vulgaris after 24 hrs by agar well diffusion assay. The class given is functional. In short, it runs like this: (§1)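 Bacterial isolates from a university culture collection were grown in Mueller-Hinton broth for 8 h at 37 °C, then swabbed onto nutrient agar plates. Test solutions went into wells cut in the agar, with commercial antibiotics as positive reference. Plates were incubated at 37 °C for 24 h, and the MIC was read from the zones of inhibition.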

Another assay relates to Bacillus subtilis. Briefly: Antimicrobial activity against Bacillus subtilis after 24 hrs by agar well diffusion assay. The class given is functional. A digest of the protocol:
as §1

In the next assay the test system is Vibrio cholerae. In words: Antimicrobial activity against Vibrio cholerae after 24 hrs by agar well diffusion assay. The class given is functional.
Another assay has as its system Candida albicans. Briefly: Antifungal activity against Candida albicans after 48 hrs by agar well diffusion assay. The class given is functional. A digest of the protocol:
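C. albicans, kept on Sabouraud's dextrose agar, was grown in Sabouraud's dextrose broth at 37 °C for 8 h to make the inoculum for agar well diffusion. The MIC was recorded.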

A further assay deals with Escherichia coli. Briefly: Antimicrobial activity against Escherichia coli after 24 hrs by agar well diffusion assay. The class given is functional. In short, it runs like this:
as §1

In the next assay the test system is Staphylococcus aureus. Briefly: Antimicrobial activity against Staphylococcus aureus after 24 hrs by agar well diffusion assay. Type of assay: functional. A digest of the protocol: as §1
For assay [1], the target named is Gyrase B (Escherichia coli) (UniProt Q6S6F1). In words: Inhibition of Escherichia coli DNA gyrase B.

Values after ≈ are worked out from the molar mass of the structure shown. Active and inactive are the calls of the source. The rule behind the calls is not given here.

As to `O=S1(=O)c2ccc(cc2)Cn2cc[n+](c2)Cc2ccc(cc2)C[n+]2ccn(c2)Cc2ccc1cc2.[Br-].[Br-]`, the MIC amounted to 40 µg/mL against Proteus vulgaris; 30 µg/mL against Bacillus subtilis; 70 µg/mL in the assay on Vibrio cholerae; 25 µg/mL against Candida albicans; 60 µg/mL in the assay on Escherichia coli; 25 µg/mL with Staphylococcus aureus.

Take `O=S1(=O)c2ccc(cc2)Cn2cc[n+](c2)Cc2ccc(cc2)-c2cccc(c2)-c2ccc(cc2)C[n+]2ccn(c2)Cc2ccc1cc2.[Br-].[Br-]`: the MIC is 20 µg/mL against Proteus vulgaris; 15 µg/mL with Bacillus subtilis; 25 µg/mL in the assay on Vibrio cholerae; 5 µg/mL against Candida albicans; 25 µg/mL with Escherichia coli; 30 µg/mL against Staphylococcus aureus.

`COc1cc2c(OC)cc1C[n+]1ccn(c1)Cc1ccc(cc1)S(=O)(=O)c1ccc(cc1)Cn1cc[n+](c1)C2.[Br-].[Br-]`: the MIC in the assay with Proteus vulgaris amounted to 30 µg/mL; with Bacillus subtilis, 15 µg/mL; against Vibrio cholerae, 40 µg/mL; against Candida albicans, 10 µg/mL; with Escherichia coli, 30 µg/mL; with Staphylococcus aureus it was 10 µg/mL.

Take `O=S1(=O)c2ccc(cc2)Cn2cc[n+](c2)Cc2cccc(c2)C[n+]2ccn(c2)Cc2ccc1cc2.[Br-].[Br-]`: the MIC against Proteus vulgaris came to 40 µg/mL; against Bacillus subtilis, 20 µg/mL; with Vibrio cholerae, 35 µg/mL; against Candida albicans, 40 µg/mL; in the assay on Escherichia coli, 55 µg/mL; with Staphylococcus aureus, 30 µg/mL.

Consider `Clc1ccccc1C(c1ccccc1)(c1ccccc1)n1ccnc1` [CLOTRIMAZOLE], for which 5 µg/mL (≈ 14.5 µM) was the least that counted as inhibitory against Candida albicans (MIC).

In the case of `O=C1c2ccc(cc2)C[n+]2ccn(c2)Cc2ccc(cc2)S(=O)(=O)c2ccc(cc2)Cn2cc[n+](c2)Cc2ccc1cc2.[Br-].[Br-]`, the minimal inhibitory concentration (MIC) with Proteus vulgaris came out at 30 µg/mL; in the assay on Bacillus subtilis, 15 µg/mL; against Vibrio cholerae, 5 µg/mL; with Candida albicans, 5 µg/mL; in the assay with Escherichia coli, 25 µg/mL; against Staphylococcus aureus, 15 µg/mL. Further, in assay [1], the inhibition result was “Active”.

Turning to `O=S1(=O)c2ccc(cc2)Cn2cc[n+](c2)Cc2ccccc2C[n+]2ccn(c2)Cc2ccc1cc2.[Br-].[Br-]`, the MIC in the assay with Proteus vulgaris amounted to 60 µg/mL; with Bacillus subtilis, 40 µg/mL; with Vibrio cholerae it was 35 µg/mL; with Candida albicans, 20 µg/mL; with Escherichia coli, 30 µg/mL; against Staphylococcus aureus it was 40 µg/mL.

Regarding `O=S1(=O)c2ccc(cc2)Cn2cc[n+](c2)Cc2ccc(cc2)S(=O)(=O)c2ccc(cc2)C[n+]2ccn(c2)Cc2ccc1cc2.[Br-].[Br-]`, the MIC stood at 15 µg/mL with Proteus vulgaris; 10 µg/mL against Bacillus subtilis; 10 µg/mL against Vibrio cholerae; 5 µg/mL with Candida albicans; 15 µg/mL with Escherichia coli; 5 µg/mL against Staphylococcus aureus. The inhibition result in assay [1] is “Active”.

As for `O=C(O)c1cn(C2CC2)c2cc(N3CCNCC3)c(F)cc2c1=O` [CIPROFLOXACIN], the MIC against Proteus vulgaris amounted to 10 µg/mL (≈ 30.2 µM); with Bacillus subtilis it was 5 µg/mL (≈ 15.1 µM); in the assay with Vibrio cholerae, 10 µg/mL (≈ 30.2 µM); in the assay on Escherichia coli it was 5 µg/mL (≈ 15.1 µM); against Staphylococcus aureus it was 5 µg/mL (≈ 15.1 µM).

`O=C1c2ccc(cc2)C[n+]2ccn(c2)Cc2ccc(cc2)S(=O)(=O)c2ccc(cc2)Cn2cc[n+](c2)Cc2ccc(cc2)C(=O)c2cccc1c2.[Br-].[Br-]`: the MIC in the assay on Proteus vulgaris was found to be 25 µg/mL; against Bacillus subtilis it was 35 µg/mL; in the assay on Vibrio cholerae, 30 µg/mL; with Candida albicans, 15 µg/mL; against Escherichia coli, 30 µg/mL; against Staphylococcus aureus, 40 µg/mL.
